# Test results taken from ChEMBL document CHEMBL1156469 (2007).
# Activity calls are given as the source filed them. No cut-off for these calls is given here.
# Test system: Rattus norvegicus
# Assay: Antiapoptotic activity against osteoblasts in ovariectomized Wistar rat at 0.1 mg/kg after 10 weeks
# Type: functional, organism-based
# Design: dose 0.1 mg/kg
# In short: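 After 10 weeks, lumbar vertebrae were removed. Apoptotic osteoblasts were detected by TUNEL staining (Klenow FragEL) in undecalcified, plastic-embedded sections. Values are means ± S.D.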
structure (smiles),measurement,value
C[C@]12CC[C@@H]3c4ccc(O)cc4CC[C@H]3[C@@H]1CC[C@@H]2O,Activity,Active
